The text below walks through data of ChEMBL document CHEMBL1154728, “Synthesis of nitroimidazole derived oxazolidinones as antibacterial agents” (Eur J Med Chem, 2010).

Structures are written as SMILES. Values after ≈ are worked out from the molar mass of the structure shown.

For one series, the system named is Enterococcus faecalis. Nature of the series: Antibacterial activity against Enterococcus faecalis MTCC439 after 24 hrs by spectrophotometry. The format is functional. To be noted: MTCC439, 24 h. The procedure, abridged:
(§1)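 Strains grown on nutrient agar at 37 °C for 24 h, suspended in normal saline with 0.05% Tween 20 to about […] cells/mL (0.5 McFarland). Broth microdilution per NCCLS in Mueller Hinton broth. Compounds dissolved in DMSO at 1 mg/mL (stock), serially two-fold diluted. Growth, drug and negative controls included. Incubation at 35 °C, moist and dark; MIC read spectrophotometrically at 24 h.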

The test system of series [1] is Staphylococcus aureus. Put plainly: Antibacterial activity against […] Staphylococcus aureus ATCC 25923 after 24 hrs by spectrophotometry. To be noted: ATCC 25923, 24 h. It is filed as functional. A digest of the protocol:
(§2)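 Strains grown on nutrient agar at 37 °C for 24 h, then suspended in normal saline with 0.05% Tween 20 at about […] cells/mL (0.5 McFarland). Broth microdilution in Mueller Hinton broth per NCCLS. DMSO stock 1 mg/mL diluted into broth, then two-fold serial dilutions. Plates incubated at 35 °C in a moist, dark chamber. MIC read spectrophotometrically at 24 h.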

The subject of series [2] is Staphylococcus aureus. Put plainly: Antibacterial activity against methicillin resistant Staphylococcus aureus ATCC 70069 after 24 hrs by spectrophotometry. The format is functional. Particulars: ATCC 70069, 24 h. The procedure, abridged: as §2
Series [3] deals with Staphylococcus aureus. Put plainly: Antibacterial activity against […] Staphylococcus aureus ATCC 29213 after 24 hrs by spectrophotometry. It is filed as functional. To be noted: ATCC 29213, 24 h. The procedure, abridged:
as §2

A further series deals with Bacillus cereus. Put plainly: Antibacterial activity against Bacillus cereus MTCC 430 after 24 hrs by spectrophotometry. Particulars: MTCC 430, 24 h. The format is functional. The procedure, abridged:
as §1

The subject of the next series is Streptococcus pyogenes. Put plainly: Antibacterial activity against Streptococcus pyogenes after 24 hrs by spectrophotometry. It is filed as functional. A digest of the protocol: as §1
The subject of a further series is Klebsiella pneumoniae. Nature of the series: Antibacterial activity against Klebsiella pneumoniae ATCC 27736 after 24 hrs by spectrophotometry. It is filed as functional. Particulars: ATCC 27736, 24 h. A digest of the protocol:
as §1

In series [4] the test system is L929. Nature of the series: Cytotoxicity against mouse L929 cells assessed as change in morphology at 0.09 ug/ml after 24 hrs by phase contrast microscopy. It is filed as cell-based. To be noted: l929, 24 h. A digest of the protocol:
(§3)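 L929 fibroblasts in DMEM under 5% CO₂, switched to serum-free DMEM at 90% confluency, then exposed to compound for 24 h. Cells were fixed in the wells and stained with Giemsa for 30 min at 37 °C. Morphology was examined by phase contrast microscopy against untreated control cells.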

The subject of series [5] is L929. Nature of the series: Cytotoxicity against mouse L929 cells assessed as change in morphology at 50 ug/ml after 24 hrs by phase contrast microscopy. Particulars: l929, 24 h. The format is cell-based. A digest of the protocol:
as §3

Series [6] relates to L929. Nature of the series: Cytotoxicity against mouse L929 cells assessed as cell viability after 24 hrs by MTT assay. The format is cell-based. Particulars: l929, 24 h. The procedure, abridged: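 Mouse fibroblast L929 cells seeded at 1 × 10³ cells per well in DMEM under humidified 5% CO₂. Medium switched to serum-free DMEM at 90% confluency (5 h). Cells exposed 24 h to a two-fold series ([…], then 12.5 down to 0.09). MTT read-out: absorbance at 570 minus 630 nm taken as the viability index.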
For orientation: Tetrazolium assays rely on reduction of a dye to a coloured formazan, in cell work by metabolically active cells.

What is called MIC is the least concentration at which growth counts as inhibited. The low end stands for greater potency, the high end for weaker potency. `CC(=O)NC[C@H]1CN(c2ccc(N3CCN(CCn4ccnc4[N+](=O)[O-])CC3)c(F)c2)C(=O)O1`: the MIC against Enterococcus faecalis is 25 µg/mL (≈ 52.6 µM); against Staphylococcus aureus [1] it was 12.5 µg/mL (≈ 26.3 µM); against Staphylococcus aureus [2] it was 6.25 µg/mL (≈ 13.1 µM); against Staphylococcus aureus [3], 12.5 µg/mL (≈ 26.3 µM); against Bacillus cereus it was 0.78 µg/mL (≈ 1.64 µM); in the series with Streptococcus pyogenes, 0.78 µg/mL (≈ 1.64 µM). Moreover, in the series on Klebsiella pneumoniae, inhibition of growth (MIC) required 25 µg/mL (≈ 52.6 µM).
In the case of `CC(=O)NC[C@H]1CN(c2ccc(N3CCN(CCCn4c([N+](=O)[O-])cnc4C)CC3)c(F)c2)C(=O)O1`, the MIC came to 12.5 µg/mL (≈ 24.8 µM) in the series on Enterococcus faecalis; 12.5 µg/mL (≈ 24.8 µM) in the series on Staphylococcus aureus [1]; 6.25 µg/mL (≈ 12.4 µM) in the series on Staphylococcus aureus [2]; 12.5 µg/mL (≈ 24.8 µM) with Staphylococcus aureus [3]; 6.25 µg/mL (≈ 12.4 µM) against Bacillus cereus; 1.56 µg/mL (≈ 3.1 µM) against Streptococcus pyogenes. The molecule also yielded an MIC in the series with Klebsiella pneumoniae of 1.56 µg/mL (≈ 3.1 µM).
For `CC(=O)NC[C@H]1CN(c2ccc(N3CCN(C(=O)Cn4c([N+](=O)[O-])cnc4C)CC3)c(F)c2)C(=O)O1`, the MIC with Enterococcus faecalis came out at 6.25 µg/mL (≈ 12.4 µM); in the series with Staphylococcus aureus [1], 6.25 µg/mL (≈ 12.4 µM); against Staphylococcus aureus [2], 6.25 µg/mL (≈ 12.4 µM); in the series with Staphylococcus aureus [3], 6.25 µg/mL (≈ 12.4 µM); in the series with Bacillus cereus, 1.56 µg/mL (≈ 3.1 µM); against Streptococcus pyogenes, 1.56 µg/mL (≈ 3.1 µM). The molecule further displayed an MIC in the series on Klebsiella pneumoniae of 3.12 µg/mL (≈ 6.2 µM).
As to `CC(=O)NC[C@H]1CN(c2ccc(N3CCN(CC(O)Cn4c([N+](=O)[O-])cnc4C)CC3)c(F)c2)C(=O)O1` (stereo partly specified), the MIC in the series with Enterococcus faecalis was determined as 1.56 µg/mL (≈ 3 µM); against Staphylococcus aureus [1] it was 3.12 µg/mL (≈ 6.01 µM); in the series on Staphylococcus aureus [2], 0.39 µg/mL (≈ 0.751 µM); in the series with Staphylococcus aureus [3], 1.56 µg/mL (≈ 3 µM); with Bacillus cereus, 0.78 µg/mL (≈ 1.5 µM); in the series on Streptococcus pyogenes, 0.39 µg/mL (≈ 0.751 µM). Also, in the series with Klebsiella pneumoniae, the MIC is above 50 µg/mL.
With `CC(=O)NC[C@H]1CN(c2ccc(N3CCN(CCn4c([N+](=O)[O-])cnc4C)CC3)c(F)c2)C(=O)O1`, the MIC against Enterococcus faecalis amounted to 3.12 µg/mL (≈ 6.37 µM); against Staphylococcus aureus [1] it was 3.12 µg/mL (≈ 6.37 µM); against Staphylococcus aureus [2], 0.78 µg/mL (≈ 1.59 µM); against Staphylococcus aureus [3] it was 3.12 µg/mL (≈ 6.37 µM); in the series on Bacillus cereus, 0.097 µg/mL (≈ 0.198 µM); in the series on Streptococcus pyogenes it was 0.78 µg/mL (≈ 1.59 µM). In the series on Klebsiella pneumoniae, this molecule had a minimal inhibitory concentration (MIC) of 0.78 µg/mL (≈ 1.59 µM). The results for the Activity entry with L929 [4], with L929 [5] and in the series on L929 [6] were “Non-toxic”, “Toxic” and “Toxic”, respectively.
With `CC(=O)NC[C@H]1CN(c2ccc(N3CCN(CC(O)Cn4cnc([N+](=O)[O-])c4)CC3)c(F)c2)C(=O)O1` (stereo partly specified), the MIC in the series on Staphylococcus aureus [1] was 6.25 µg/mL (≈ 12.4 µM); against Staphylococcus aureus [2], 6.25 µg/mL (≈ 12.4 µM); in the series on Staphylococcus aureus [3] it was 12.5 µg/mL (≈ 24.7 µM); against Bacillus cereus it was 3.12 µg/mL (≈ 6.17 µM); in the series with Streptococcus pyogenes it was 3.12 µg/mL (≈ 6.17 µM); against Klebsiella pneumoniae, above 50 µg/mL.
As for `CC(=O)NC[C@H]1CN(c2ccc(N3CCN(CCCn4ccnc4[N+](=O)[O-])CC3)c(F)c2)C(=O)O1`, the MIC with Enterococcus faecalis came out at 12.5 µg/mL (≈ 25.5 µM); in the series on Staphylococcus aureus [1], 6.25 µg/mL (≈ 12.8 µM); in the series on Staphylococcus aureus [2], 6.25 µg/mL (≈ 12.8 µM); in the series on Staphylococcus aureus [3] it was 12.5 µg/mL (≈ 25.5 µM); against Bacillus cereus it was 6.25 µg/mL (≈ 12.8 µM); with Streptococcus pyogenes, 0.78 µg/mL (≈ 1.59 µM). Besides, 0.78 µg/mL (≈ 1.59 µM) was the least that counted as inhibitory with Klebsiella pneumoniae (MIC).
Consider `CC(=O)NC[C@H]1CN(c2ccc(N3CCN(CCCn4cnc([N+](=O)[O-])c4)CC3)c(F)c2)C(=O)O1`, for which the MIC was 0.78 µg/mL (≈ 1.59 µM) in the series with Enterococcus faecalis; 0.78 µg/mL (≈ 1.59 µM) in the series with Staphylococcus aureus [1]; 0.78 µg/mL (≈ 1.59 µM) with Staphylococcus aureus [2]; 0.78 µg/mL (≈ 1.59 µM) against Staphylococcus aureus [3]; 0.78 µg/mL (≈ 1.59 µM) against Bacillus cereus; 0.39 µg/mL (≈ 0.797 µM) against Streptococcus pyogenes. In the series with Klebsiella pneumoniae, this molecule displayed an MIC of 0.78 µg/mL (≈ 1.59 µM). In addition, the Activity entry in the series on L929 [4] is “Non-toxic”; in the series with L929 [5], “Toxic”; in the series with L929 [6], “Toxic”.
As to `CC(=O)NC[C@H]1CN(c2ccc(N3CCN(C(=O)Cn4cnc([N+](=O)[O-])c4)CC3)c(F)c2)C(=O)O1`, the minimum inhibitory concentration (MIC) came to 25 µg/mL (≈ 51.1 µM) in the series with Enterococcus faecalis; 12.5 µg/mL (≈ 25.5 µM) against Staphylococcus aureus [1]; 3.12 µg/mL (≈ 6.37 µM) against Staphylococcus aureus [2]; 12.5 µg/mL (≈ 25.5 µM) in the series on Staphylococcus aureus [3]; 6.25 µg/mL (≈ 12.8 µM) against Bacillus cereus; 1.56 µg/mL (≈ 3.19 µM) in the series with Streptococcus pyogenes. It took 25 µg/mL (≈ 51.1 µM) to inhibit growth against Klebsiella pneumoniae (MIC).
For `CC(=O)NC[C@H]1CN(c2ccc(N3CCOCC3)c(F)c2)C(=O)O1` [LINEZOLID], the MIC came out at 3.12 µg/mL (≈ 9.25 µM) in the series on Enterococcus faecalis; 1.56 µg/mL (≈ 4.62 µM) in the series on Staphylococcus aureus [1]; 1.56 µg/mL (≈ 4.62 µM) in the series with Staphylococcus aureus [2]; 3.12 µg/mL (≈ 9.25 µM) with Staphylococcus aureus [3]; 0.78 µg/mL (≈ 2.31 µM) in the series on Bacillus cereus; 1.56 µg/mL (≈ 4.62 µM) with Streptococcus pyogenes. The same molecule gave an MIC in the series on Klebsiella pneumoniae of 1.56 µg/mL (≈ 4.62 µM).
Take `CN[C@H](CC(C)C)C(=O)N[C@H]1C(=O)N[C@@H](CC(N)=O)C(=O)N[C@H]2C(=O)N[C@H]3C(=O)N[C@H](C(=O)N[C@H](C(=O)O)c4cc(O)cc(O)c4-c4cc3ccc4O)[C@H](O)c3ccc(c(Cl)c3)Oc3cc2cc(c3O[C@@H]2O[C@H](CO)[C@@H](O)[C@H](O)[C@H]2O[C@H]2C[C@](C)(N)[C@H](O)[C@H](C)O2)Oc2ccc(cc2Cl)[C@H]1O` [VANCOMYCIN]: the MIC against Enterococcus faecalis was found to be 0.78 µg/mL (≈ 0.538 µM); with Staphylococcus aureus [1], 0.39 µg/mL (≈ 0.269 µM); against Staphylococcus aureus [2] it was 6.25 µg/mL (≈ 4.31 µM); in the series on Staphylococcus aureus [3], 1.56 µg/mL (≈ 1.08 µM); in the series on Bacillus cereus, 0.19 µg/mL (≈ 0.131 µM); in the series on Streptococcus pyogenes, 0.39 µg/mL (≈ 0.269 µM).
